Measurements published in ChEMBL document CHEMBL4118061, “Design and synthesis of potent HIV-1 protease inhibitors with (S)-tetrahydrofuran-tertiary amine-acetamide as P2-ligand: Structure-activity studies and biological evaluation” (Eur J Med Chem, 2017).

biological target: Protease (Human immunodeficiency virus 1, UniProt Q9YQ12); test: Inhibition of HIV1 protease expressed in Escherichia coli using Arg-Glu (EDANS)-Ser-GlnAsn-Tyr-Pro-Ile-Val-Gln-Lys(DABCYL)-Arg as substrate preincubated for 20 to 30 mins followed by substrate addition measured for 10 mins by FRET method
Sequence (Q9YQ12 whole entry): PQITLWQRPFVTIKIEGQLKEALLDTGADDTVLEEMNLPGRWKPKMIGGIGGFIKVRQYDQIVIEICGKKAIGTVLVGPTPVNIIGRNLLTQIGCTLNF
Summary of the method: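 Wild-type HIV-1 protease, cloned and expressed in E. coli, then purified. Inhibitors were dissolved in DMSO and diluted. Reaction buffer: 0.1 M sodium acetate, 1 M NaCl, 1 mM EDTA, 1 mM DTT, 2% DMSO, 1 mg/mL BSA, pH 4.7. Enzyme and inhibitor were preincubated 20-30 min at room temperature, then substrate was added. FRET read-out was recorded for about 10 min.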

Question: `COc1ccc(S(=O)(=O)N(CC(C)C)C[C@@H](O)[C@H](Cc2ccccc2)NC(=O)CN[C@H]2CCOC2)cc1OC` was tested. Which IC50 did it give?
Answer: Its IC50 is 0.31 µM.

Question: Which IC50 does the source give for `COc1ccc(S(=O)(=O)N(CC(C)C)C[C@@H](O)[C@H](Cc2ccccc2)NC(=O)CN([C@H]2CCOC2)S(C)(=O)=O)cc1` here?
Answer: Its IC50 is 0.0126 µM.

Question: For `COCCN(CC(=O)N[C@@H](Cc1ccccc1)[C@H](O)CN(CC(C)C)S(=O)(=O)c1ccc(CO)cc1)[C@H]1CCOC1`, which IC50 is on record?
Answer: Its IC50 is 0.00426 µM.

Question: With `CC(C)CN(C[C@@H](O)[C@H](Cc1ccccc1)NC(=O)CN[C@@H]1CCOC1)S(=O)(=O)c1ccc2c(c1)OCO2` as the compound, how does the IC50 read?
Answer: The IC50 was 0.0534 µM.

Question: `CC(C)CN(C[C@@H](O)[C@H](Cc1ccccc1)NC(=O)CN([C@H]1CCOC1)S(C)(=O)=O)S(=O)(=O)c1ccc(CO)cc1` was tested. Which IC50 did it give?
Answer: Its IC50 is 0.0227 µM.

Question: With `COCCN(CC(=O)N[C@@H](Cc1ccccc1)[C@H](O)CN(CC(C)C)S(=O)(=O)c1ccc(OC)cc1)[C@H]1CCOC1` as the compound, how does the IC50 read?
Answer: Its IC50 is 0.00035 µM.

Question: With `COCCN(CC(=O)N[C@@H](Cc1ccccc1)[C@H](O)CN(CC(C)C)S(=O)(=O)c1ccc(N)cc1)[C@H]1CCOC1` as the compound, how does the IC50 read?
Answer: The IC50 was 0.00088 µM.

Question: With `CC(C)CN(C[C@@H](O)[C@H](Cc1ccccc1)NC(=O)CN(CC(N)=O)[C@H]1CCOC1)S(=O)(=O)c1ccc(OC(F)(F)F)cc1` as the compound, how does the IC50 read?
Answer: Its IC50 is 0.53 µM.

Question: How did the IC50 turn out when `CC(C)CN(C[C@@H](O)[C@H](Cc1ccccc1)NC(=O)CN([C@H]1CCOC1)S(C)(=O)=O)S(=O)(=O)c1ccc(N)cc1` was run?
Answer: The IC50 was 0.0598 µM.

Question: How did the IC50 turn out when `CC(C)CN(C[C@@H](O)[C@H](Cc1ccccc1)NC(=O)CN([C@H]1CCOC1)S(C)(=O)=O)S(=O)(=O)c1ccc(OC(F)(F)F)cc1` was run?
Answer: Its IC50 is greater than 1 µM.

Question: For `COCCN(CC(=O)N[C@@H](Cc1ccccc1)[C@H](O)CN(CC(C)C)S(=O)(=O)c1ccc([N+](=O)[O-])cc1)[C@H]1CCOC1`, which IC50 is on record?
Answer: Its IC50 is 0.0177 µM.

Question: `CC(C)CN(C[C@@H](O)[C@H](Cc1ccccc1)NC(=O)CN[C@H]1CCOC1)S(=O)(=O)c1ccc(CO)cc1` was tested. Which IC50 did it give?
Answer: Its IC50 is 0.0102 µM.

Question: `COc1ccc(S(=O)(=O)N(CC(C)C)C[C@@H](O)[C@H](Cc2ccccc2)NC(=O)CN(CC(=O)N(C)C)[C@H]2CCOC2)cc1` was tested. Which IC50 did it give?
Answer: Its IC50 is 0.0286 µM.

Question: How did the IC50 turn out when `CC(C)CN(C[C@@H](O)[C@H](Cc1ccccc1)NC(=O)CN(CC(=O)N1CCOCC1)[C@H]1CCOC1)S(=O)(=O)c1ccc([N+](=O)[O-])cc1` was run?
Answer: The IC50 was 0.0981 µM.

Question: How did the IC50 turn out when `CC(C)CN(C[C@@H](O)[C@H](Cc1ccccc1)NC(=O)CN(CC(N)=O)[C@H]1CCOC1)S(=O)(=O)c1ccc2c(c1)OCO2` was run?
Answer: The IC50 was greater than 1 µM.

Question: `CC(C)CN(C[C@@H](O)[C@H](Cc1ccccc1)NC(=O)CN(CC(=O)N(C)C)[C@H]1CCOC1)S(=O)(=O)c1ccc(OC(F)(F)F)cc1` was tested. Which IC50 did it give?
Answer: The IC50 was greater than 1 µM.

Question: How did the IC50 turn out when `CC(C)CN(C[C@@H](O)[C@H](Cc1ccccc1)NC(=O)CN(CC(=O)N1CCOCC1)[C@H]1CCOC1)S(=O)(=O)c1ccc(N)cc1` was run?
Answer: Its IC50 is 0.16 µM.

Question: `COc1ccc(S(=O)(=O)N(CC(C)C)C[C@@H](O)[C@H](Cc2ccccc2)NC(=O)CN[C@@H]2CCOC2)cc1` was tested. Which IC50 did it give?
Answer: Its IC50 is 0.016 µM.

Question: `CC(C)CN(C[C@@H](O)[C@H](Cc1ccccc1)NC(=O)CN[C@@H]1CCOC1)S(=O)(=O)c1ccc(N)cc1` was tested. Which IC50 did it give?
Answer: The IC50 was 0.141 µM.

Question: How did the IC50 turn out when `COCCN(CC(=O)N[C@@H](Cc1ccccc1)[C@H](O)CN(CC(C)C)S(=O)(=O)c1ccc2c(c1)OCO2)[C@@H]1CCOC1` was run?
Answer: Its IC50 is 0.006 µM.

Question: Which IC50 does the source give for `COc1ccc(S(=O)(=O)N(CC(C)C)C[C@@H](O)[C@H](Cc2ccccc2)NC(=O)CN([C@H]2CCOC2)S(C)(=O)=O)cc1OC` here?
Answer: The IC50 was greater than 1 µM.

Question: For `COc1ccc(S(=O)(=O)N(CC(C)C)C[C@@H](O)[C@H](Cc2ccccc2)NC(=O)CN(CC(=O)N2CCOCC2)[C@H]2CCOC2)cc1`, which IC50 is on record?
Answer: Its IC50 is 0.044 µM.

Question: For `COc1ccc(S(=O)(=O)N(CC(C)C)C[C@@H](O)[C@H](Cc2ccccc2)NC(=O)CN[C@H]2CCOC2)cc1`, which IC50 is on record?
Answer: Its IC50 is 0.00223 µM.

Question: How did the IC50 turn out when `CC(C)CN(C[C@@H](O)[C@H](Cc1ccccc1)NC(=O)CN[C@H]1CCOC1)S(=O)(=O)c1ccc(OC(F)(F)F)cc1` was run?
Answer: Its IC50 is 0.29 µM.

Question: With `CC(C)CN(C[C@@H](O)[C@H](Cc1ccccc1)NC(=O)CN([C@H]1CCOC1)S(C)(=O)=O)S(=O)(=O)c1ccc([N+](=O)[O-])cc1` as the compound, how does the IC50 read?
Answer: The IC50 was 0.291 µM.

Question: With `CC(C)CN(C[C@@H](O)[C@H](Cc1ccccc1)NC(=O)CN(CC(=O)N(C)C)[C@H]1CCOC1)S(=O)(=O)c1ccc(CO)cc1` as the compound, how does the IC50 read?
Answer: The IC50 was 0.065 µM.

Question: With `CC(C)CN(C[C@@H](O)[C@H](Cc1ccccc1)NC(=O)CN(CC(N)=O)[C@H]1CCOC1)S(=O)(=O)c1ccc(N)cc1` as the compound, how does the IC50 read?
Answer: The IC50 was 0.057 µM.

Question: How did the IC50 turn out when `CC(C)CN(C[C@@H](O)[C@H](Cc1ccccc1)NC(=O)CN(CC(=O)N(C)C)[C@H]1CCOC1)S(=O)(=O)c1ccc2c(c1)OCO2` was run?
Answer: The IC50 was 0.0569 µM.

Question: Which IC50 does the source give for `CC(C)CN(C[C@@H](O)[C@H](Cc1ccccc1)NC(=O)CN[C@H]1CCOC1)S(=O)(=O)c1ccc(N)cc1` here?
Answer: Its IC50 is 0.00411 µM.

Question: Which IC50 does the source give for `COCCN(CC(=O)N[C@@H](Cc1ccccc1)[C@H](O)CN(CC(C)C)S(=O)(=O)c1ccc(OC)c(OC)c1)[C@H]1CCOC1` here?
Answer: The IC50 was 0.19 µM.

Question: `COc1ccc(S(=O)(=O)N(CC(C)C)C[C@@H](O)[C@H](Cc2ccccc2)NC(=O)CN(CC(N)=O)[C@H]2CCOC2)cc1OC` was tested. Which IC50 did it give?
Answer: The IC50 was 0.0099 µM.

Question: How did the IC50 turn out when `CC(C)CN(C[C@@H](O)[C@H](Cc1ccccc1)NC(=O)CN(CC(=O)N1CCOCC1)[C@H]1CCOC1)S(=O)(=O)c1ccc(CO)cc1` was run?
Answer: Its IC50 is 0.11 µM.

Question: `CC(C)CN(C[C@@H](O)[C@H](Cc1ccccc1)NC(=O)CN[C@H]1CCOC1)S(=O)(=O)c1ccc2c(c1)OCO2` was tested. Which IC50 did it give?
Answer: The IC50 was 0.00165 µM.

Question: For `CC(C)CN(C[C@@H](O)[C@H](Cc1ccccc1)NC(=O)CN[C@H]1CCOC1)S(=O)(=O)c1ccc([N+](=O)[O-])cc1`, which IC50 is on record?
Answer: The IC50 was 0.0463 µM.

Question: `CC(C)CN(C[C@@H](O)[C@H](Cc1ccccc1)NC(=O)CN(CC(=O)N1CCOCC1)[C@H]1CCOC1)S(=O)(=O)c1ccc2c(c1)OCO2` was tested. Which IC50 did it give?
Answer: The IC50 was 0.0272 µM.

Question: For `CC(C)CN(C[C@@H](O)[C@H](Cc1ccccc1)NC(=O)CN(CC(N)=O)[C@H]1CCOC1)S(=O)(=O)c1ccc([N+](=O)[O-])cc1`, which IC50 is on record?
Answer: The IC50 was 0.0336 µM.

Question: `COCCN(CC(=O)N[C@@H](Cc1ccccc1)[C@H](O)CN(CC(C)C)S(=O)(=O)c1ccc(OC)cc1)[C@@H]1CCOC1` was tested. Which IC50 did it give?
Answer: The IC50 was 0.00685 µM.

Question: For `COc1ccc(S(=O)(=O)N(CC(C)C)C[C@@H](O)[C@H](Cc2ccccc2)NC(=O)CN(CC(=O)N2CCOCC2)[C@H]2CCOC2)cc1OC`, which IC50 is on record?
Answer: Its IC50 is greater than 1 µM.

Question: How did the IC50 turn out when `CC(C)CN(C[C@@H](O)[C@H](Cc1ccccc1)NC(=O)CN([C@H]1CCOC1)S(C)(=O)=O)S(=O)(=O)c1ccc2c(c1)OCO2` was run?
Answer: The IC50 was 0.0229 µM.

Question: With `COCCN(CC(=O)N[C@@H](Cc1ccccc1)[C@H](O)CN(CC(C)C)S(=O)(=O)c1ccc(OC(F)(F)F)cc1)[C@H]1CCOC1` as the compound, how does the IC50 read?
Answer: Its IC50 is 0.068 µM.

Question: For `COCCN(CC(=O)N[C@@H](Cc1ccccc1)[C@H](O)CN(CC(C)C)S(=O)(=O)c1ccc2c(c1)OCO2)[C@H]1CCOC1`, which IC50 is on record?
Answer: Its IC50 is 0.00077 µM.

Question: How did the IC50 turn out when `CC(C)CN(C[C@@H](O)[C@H](Cc1ccccc1)NC(=O)CN(CC(=O)N1CCOCC1)[C@H]1CCOC1)S(=O)(=O)c1ccc(OC(F)(F)F)cc1` was run?
Answer: Its IC50 is 0.91 µM.

Question: How did the IC50 turn out when `CC(C)CN(C[C@@H](O)[C@H](Cc1ccccc1)NC(=O)CN(CC(=O)N(C)C)[C@H]1CCOC1)S(=O)(=O)c1ccc(N)cc1` was run?
Answer: Its IC50 is 0.038 µM.

Question: Which IC50 does the source give for `COCCN(CC(=O)N[C@@H](Cc1ccccc1)[C@H](O)CN(CC(C)C)S(=O)(=O)c1ccc(N)cc1)[C@@H]1CCOC1` here?
Answer: The IC50 was 0.0228 µM.

Question: How did the IC50 turn out when `CC(C)CN(C[C@@H](O)[C@H](Cc1ccccc1)NC(=O)CN(CC(N)=O)[C@H]1CCOC1)S(=O)(=O)c1ccc(CO)cc1` was run?
Answer: Its IC50 is 0.0193 µM.

Question: `COc1ccc(S(=O)(=O)N(CC(C)C)C[C@@H](O)[C@H](Cc2ccccc2)NC(=O)CN(CC(=O)N(C)C)[C@H]2CCOC2)cc1OC` was tested. Which IC50 did it give?
Answer: The IC50 was greater than 1 µM.

Question: How did the IC50 turn out when `COc1ccc(S(=O)(=O)N(CC(C)C)C[C@@H](O)[C@H](Cc2ccccc2)NC(=O)CN(CC(N)=O)[C@H]2CCOC2)cc1` was run?
Answer: The IC50 was 0.0204 µM.

Question: With `CC(C)CN(C[C@@H](O)[C@H](Cc1ccccc1)NC(=O)CN(CC(=O)N(C)C)[C@H]1CCOC1)S(=O)(=O)c1ccc([N+](=O)[O-])cc1` as the compound, how does the IC50 read?
Answer: The IC50 was 0.27 µM.
